Laboratory results: ChEMBL document CHEMBL1121711, “Novel peptidoaminobenzophenones, terminal N-substituted peptidoaminobenzophenones, and N-(acylglycyl)aminobenzophenones as open-ring derivatives of benzodiazepines” (J Med Chem, 1981)

Tests used:
Mus musculus [1] = assay: Antagonism of pentylenetetrazole-induced convulsion in mice by oral administration.; format: functional
In short: (§1)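 Compounds given orally as an aqueous arabic gum suspension to groups of five mice; 60 min after dosing, pentylenetetrazole 125 mg/kg given subcutaneously. Animals observed 2 h for convulsion and death; dose protecting 50% (ED50) estimated graphically.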

Mus musculus [2] = assay: Muscle relaxation activity using the rotarod performance test in mice by oral administration.; format: functional
In short: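 Groups of five mice dosed orally with compound suspended in aqueous arabic gum. At 60 min post-dose each mouse placed on a 3 cm diameter wooden rod turning at 5 rpm; falls within 2 min counted. ED50 estimated graphically.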

[3] = Acute toxicity expressed as LD50 in mice after oral administration.; format: organism-based; details: mouse, in vivo
In short: (§2)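 Mice dosed orally as a suspension in aqueous arabic gum, groups of one to three animals; acute toxicity judged on day 7 after dosing. Values for the three reference benzodiazepines derived by the probit method.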

Mus musculus [4] = assay: Compound was tested for antagonism of pentylenetetrazole-induced convulsion in mice by oral administration.; format: functional; in short: as §1
[5] = Acute toxicity of compound expressed as LD50 was measured in mice after oral administration.; format: organism-based; details: mouse, in vivo; in short: as §2

Question: For `CCCC(=O)NCC(=O)N(C)c1ccc(Cl)cc1C(=O)c1ccccc1Cl`, which ED50 (Mus musculus [1]) is on record?
Answer: 0.98 mg/kg

Question: What about the ED50 (Mus musculus [2]) of the same compound?
Answer: 55.2 mg/kg

Question: What about the LD50 [3] of the same compound?
Answer: > 1000 mg/kg

Question: Which ED50 (Mus musculus [1]) does the source give for `CC(C)NCC(=O)NCC(=O)N(C)c1ccc(Cl)cc1C(=O)c1ccccc1Cl` here?
Answer: 1 mg/kg

Question: What about the ED50 (Mus musculus [2]) of the same compound?
Answer: 13 mg/kg

Question: What about the LD50 [3] of the same compound?
Answer: 750 mg/kg

Question: With `CN(C(=O)CNC(=O)CN)c1ccc([N+](=O)[O-])cc1C(=O)c1ccccc1` as the compound, how does the ED50 (Mus musculus [2]) read?
Answer: 2.94 mg/kg

Question: What about the ED50 (Mus musculus [4]) of the same compound?
Answer: 0.28 mg/kg

Question: What does the source list for `CN(C(=O)CNC(=O)CNCCc1ccccc1)c1ccc(Cl)cc1C(=O)c1ccccc1Cl`?
Answer: ED50 (Mus musculus [1]): 1.6 mg/kg; ED50 (Mus musculus [2]): 86 mg/kg; LD50 [3]: > 1000 mg/kg

Question: Which ED50 (Mus musculus [1]) does the source give for `CC(=O)NCC(=O)Nc1ccc(Cl)cc1C(=O)c1ccccc1Cl` here?
Answer: > 100 mg/kg

Question: What about the ED50 (Mus musculus [2]) of the same compound?
Answer: > 100 mg/kg

Question: What about the LD50 [3] of the same compound?
Answer: > 1000 mg/kg

Question: Which results are given for `CC(C)C(=O)NCC(=O)N(C)c1ccc(Cl)cc1C(=O)c1ccccc1Cl`?
Answer: ED50 (Mus musculus [1]): 6 mg/kg; ED50 (Mus musculus [2]): > 100 mg/kg; LD50 [3]: > 1000 mg/kg

Question: Which ED50 (Mus musculus [1]) does the source give for `CC(NC(=O)CN)C(=O)N(C)c1ccc(Cl)cc1C(=O)c1ccccc1Cl` (stereo not given) here?
Answer: 0.47 mg/kg

Question: And the ED50 (Mus musculus [2])?
Answer: 8.5 mg/kg

Question: And the LD50 [3]?
Answer: 750 mg/kg

Question: What does the source list for `CN(C(=O)CNC(=O)CN)c1ccc(Cl)cc1C(=O)c1ccccc1Cl` [LORZAFONE ANHYDROUS]?
Answer: ED50 (Mus musculus [1]): 0.58 mg/kg; ED50 (Mus musculus [2]): 27.7 mg/kg; LD50 [3]: > 1000 mg/kg

Question: With `NC(C(=O)NCC(=O)Nc1ccc(Cl)cc1C(=O)c1ccccc1)c1ccccc1` (stereo not given) as the compound, how does the ED50 (Mus musculus [1]) read?
Answer: 28 mg/kg

Question: And the ED50 (Mus musculus [2])?
Answer: > 100 mg/kg

Question: What about the LD50 [3] of the same compound?
Answer: > 1000 mg/kg

Question: For `CNC1=Nc2ccc(Cl)cc2C(c2ccccc2)=[N+]([O-])C1` [CHLORDIAZEPOXIDE], which LD50 [3] is on record?
Answer: 1080 mg/kg

Question: Which ED50 (Mus musculus [1]) does the source give for `CN1CCN(CC(=O)NCC(=O)N(C)c2ccc(Cl)cc2C(=O)c2ccccc2Cl)CC1` here?
Answer: 59 mg/kg

Question: And the ED50 (Mus musculus [2])?
Answer: > 100 mg/kg

Question: What about the LD50 [3] of the same compound?
Answer: > 1000 mg/kg

Question: For `CN(C(=O)CNC(=O)CN1CCCCC1)c1ccc(Cl)cc1C(=O)c1ccccc1Cl`, which ED50 (Mus musculus [1]) is on record?
Answer: 7.5 mg/kg

Question: What about the ED50 (Mus musculus [2]) of the same compound?
Answer: > 100 mg/kg

Question: What about the LD50 [3] of the same compound?
Answer: > 1000 mg/kg

Question: What does the source list for `CCC(=O)NCC(=O)N(C)c1ccc(Cl)cc1C(=O)c1ccccc1Cl`?
Answer: ED50 (Mus musculus [1]): 1.4 mg/kg; ED50 (Mus musculus [2]): 36 mg/kg; LD50 [3]: > 1000 mg/kg

Question: Which ED50 (Mus musculus [1]) does the source give for `CC(=O)NCC(=O)Nc1ccc(Cl)cc1C(=O)c1ccccc1` here?
Answer: 37 mg/kg

Question: And the ED50 (Mus musculus [2])?
Answer: > 100 mg/kg

Question: And the LD50 [3]?
Answer: > 1000 mg/kg

Question: For `CC(=O)NCC(=O)N(C)c1ccc(Cl)cc1C(=O)c1ccccc1Cl`, which ED50 (Mus musculus [1]) is on record?
Answer: 2.3 mg/kg

Question: What about the ED50 (Mus musculus [2]) of the same compound?
Answer: 58 mg/kg

Question: And the LD50 [3]?
Answer: > 1000 mg/kg

Question: For `CCCCCCCCCCCCCCCC(=O)NCC(=O)N(C)c1ccc(Cl)cc1C(=O)c1ccccc1Cl`, which ED50 (Mus musculus [1]) is on record?
Answer: > 100 mg/kg

Question: What about the ED50 (Mus musculus [2]) of the same compound?
Answer: > 100 mg/kg

Question: And the LD50 [5]?
Answer: > 1000 mg/kg

Question: Which ED50 (Mus musculus [1]) does the source give for `NCC(=O)NCC(=O)Nc1ccc([N+](=O)[O-])cc1C(=O)c1ccccc1Cl` here?
Answer: 2.64 mg/kg

Question: What about the ED50 (Mus musculus [2]) of the same compound?
Answer: 63.9 mg/kg

Question: And the LD50 [5]?
Answer: 750 mg/kg

Question: With `O=C1CN=C(c2ccccc2)c2cc([N+](=O)[O-])ccc2N1` [NITRAZEPAM] as the compound, how does the ED50 (Mus musculus [1]) read?
Answer: 0.23 mg/kg

Question: And the ED50 (Mus musculus [2])?
Answer: 4.25 mg/kg

Question: With `CCN(CC)CC(=O)NCC(=O)N(C)c1ccc(Cl)cc1C(=O)c1ccccc1Cl` as the compound, how does the ED50 (Mus musculus [1]) read?
Answer: 2.2 mg/kg

Question: And the ED50 (Mus musculus [2])?
Answer: 34 mg/kg

Question: And the LD50 [3]?
Answer: > 1000 mg/kg

Question: Which results are given for `CNCC(=O)NCC(=O)N(C)c1ccc(Cl)cc1C(=O)c1ccccc1Cl`?
Answer: LD50 [3]: > 1000 mg/kg; ED50 (Mus musculus [4]): 1.55 mg/kg

Question: Which ED50 (Mus musculus [1]) does the source give for `CN(C(=O)CNC(=O)CN1CCN(c2ccccc2)CC1)c1ccc(Cl)cc1C(=O)c1ccccc1Cl` here?
Answer: 75 mg/kg

Question: And the ED50 (Mus musculus [2])?
Answer: > 100 mg/kg

Question: What about the LD50 [3] of the same compound?
Answer: > 1000 mg/kg

Question: For `CN(C(=O)CNC(=O)c1ccccc1)c1ccc(Cl)cc1C(=O)c1ccccc1`, which ED50 (Mus musculus [1]) is on record?
Answer: 7.6 mg/kg

Question: And the ED50 (Mus musculus [2])?
Answer: > 100 mg/kg

Question: And the LD50 [3]?
Answer: > 1000 mg/kg

Question: Which ED50 (Mus musculus [1]) does the source give for `NCC(=O)NCC(=O)Nc1ccc([N+](=O)[O-])cc1C(=O)c1ccccc1` here?
Answer: 4.82 mg/kg

Question: And the ED50 (Mus musculus [2])?
Answer: 24.8 mg/kg

Question: What about the LD50 [3] of the same compound?
Answer: > 1000 mg/kg

Question: Which ED50 (Mus musculus [1]) does the source give for `CCCCCC(=O)NCC(=O)N(C)c1ccc(Cl)cc1C(=O)c1ccccc1Cl` here?
Answer: 1.9 mg/kg

Question: And the ED50 (Mus musculus [2])?
Answer: 90 mg/kg

Question: What about the LD50 [3] of the same compound?
Answer: > 1000 mg/kg

Question: Which ED50 (Mus musculus [1]) does the source give for `CN(C(=O)CNC(=O)CN1CCOCC1)c1ccc(Cl)cc1C(=O)c1ccccc1Cl` here?
Answer: 14 mg/kg

Question: And the ED50 (Mus musculus [2])?
Answer: > 100 mg/kg

Question: And the LD50 [3]?
Answer: > 1000 mg/kg

Question: With `CN(C(=O)CNC(=O)CN1CCC(O)(c2ccc(Cl)cc2)CC1)c1ccc(Cl)cc1C(=O)c1ccccc1Cl` as the compound, how does the ED50 (Mus musculus [1]) read?
Answer: 27 mg/kg

Question: What about the ED50 (Mus musculus [2]) of the same compound?
Answer: > 100 mg/kg

Question: And the LD50 [3]?
Answer: > 1000 mg/kg

Question: For `CCCCC(=O)NCC(=O)N(C)c1ccc(Cl)cc1C(=O)c1ccccc1Cl`, which ED50 (Mus musculus [1]) is on record?
Answer: 1.3 mg/kg

Question: What about the ED50 (Mus musculus [2]) of the same compound?
Answer: 90 mg/kg

Question: And the LD50 [3]?
Answer: > 1000 mg/kg

Question: With `CCCCCCC(=O)NCC(=O)N(C)c1ccc(Cl)cc1C(=O)c1ccccc1Cl` as the compound, how does the ED50 (Mus musculus [1]) read?
Answer: 1.9 mg/kg

Question: And the ED50 (Mus musculus [2])?
Answer: 70 mg/kg

Question: And the LD50 [3]?
Answer: > 1000 mg/kg

Question: What does the source list for `CN(C(=O)CNC(=O)Cc1ccccc1)c1ccc(Cl)cc1C(=O)c1ccccc1Cl`?
Answer: ED50 (Mus musculus [1]): 35 mg/kg; ED50 (Mus musculus [2]): > 100 mg/kg; LD50 [3]: > 1000 mg/kg

Question: With `CN(C(=O)CNC(=O)c1ccccc1)c1ccc(Cl)cc1C(=O)c1ccccc1Cl` as the compound, how does the ED50 (Mus musculus [1]) read?
Answer: 2.9 mg/kg

Question: And the ED50 (Mus musculus [2])?
Answer: > 100 mg/kg

Question: And the LD50 [3]?
Answer: > 1000 mg/kg

Question: With `CN(C)CC(=O)NCC(=O)N(C)c1ccc(Cl)cc1C(=O)c1ccccc1Cl` as the compound, how does the ED50 (Mus musculus [1]) read?
Answer: 2.6 mg/kg

Question: And the ED50 (Mus musculus [2])?
Answer: 26 mg/kg

Question: What about the LD50 [3] of the same compound?
Answer: > 1000 mg/kg

Question: For `CN(C(=O)CNC(=O)CN)c1ccc([N+](=O)[O-])cc1C(=O)c1ccccc1Cl`, which ED50 (Mus musculus [2]) is on record?
Answer: 10 mg/kg

Question: And the ED50 (Mus musculus [4])?
Answer: 0.32 mg/kg
